We go through eight compounds from ChEMBL document CHEMBL3132745, “Synthesis and Antimicrobial Activities of His(2-aryl)-Arg and Trp-His(2-aryl) Classes of Dipeptidomimetics” (Medchemcomm, 2014).

One may read the MFC as the smallest concentration meeting the test's criterion for killing the fungus. What is called MIC is the smallest concentration in the dilution series that meets the test's criterion for growth inhibition. One may read the IC50 as the concentration that gives 50% inhibition.

Data set [1] is described as follows: Selectivity index, ratio of cytotoxicity against pig LLC-PK1 cells to IC50 for Cryptococcus neoformans ATCC 90113. It is filed as toxicity, cell-based. Particulars: read-out: Selectivity Index.
A short description of data set [2]: Selectivity index, ratio of cytotoxicity against african green monkey Vero cells to IC50 for Cryptococcus neoformans ATCC 90113. It is filed as toxicity, cell-based. Conditions: read-out: Selectivity Index.
The nature of data set [3]: Selectivity index, ratio of cytotoxicity against human SKOV3 cells to IC50 for Cryptococcus neoformans ATCC 90113. Particulars: read-out: Selectivity Index. It is filed as toxicity, cell-based, SK-OV-3.
A short description of data set [4]: Selectivity index, ratio of cytotoxicity against human BT549 cells to IC50 for Cryptococcus neoformans ATCC 90113. Type of data set: toxicity, cell-based, BT-549. Particulars: read-out: Selectivity Index.
Data set [5] can be described thus: Selectivity index, ratio of cytotoxicity against human KB cells to IC50 for Cryptococcus neoformans ATCC 90113. Particulars: read-out: Selectivity Index. It is filed as toxicity, cell-based.
Data set [6] is described as follows: Selectivity index, ratio of cytotoxicity against human SK-MEL cells to IC50 for Cryptococcus neoformans ATCC 90113. Type of data set: toxicity, cell-based. Particulars: read-out: Selectivity Index.
The next data set has as its system LLC-PK1. Description: Cytotoxicity against pig LLC-PK1 cells assessed as cell viability after 48 hrs by neutral red uptake assay. It is filed as cell-based, Sus scrofa. Conditions: llc-pk1, 48 h. In a few lines:
(§1)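 Neutral red uptake assay on human cancer lines (SK-MEL, KB, BT-549, SK-OV-3) and noncancerous mammalian cells (VERO, LLC-PK1). Highest tested concentration was 10 µg/mL.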

For the next data set, the system named is Vero. Kind of data set: Cytotoxicity against african green monkey Vero cells assessed as cell viability after 48 hrs by neutral red uptake assay. Type of data set: cell-based. Particulars: chlorocebus sabaeus. Put shortly:
as §1

A further data set has as its system SK-OV-3. Description: Cytotoxicity against human SKOV3 cells assessed as cell viability after 48 hrs by neutral red uptake assay. Particulars: sk-ov-3, 48 h. Type of data set: cell-based. Put shortly:
as §1

In the next data set the test system is KB. Kind of data set: Cytotoxicity against human KB cells assessed as cell viability after 48 hrs by neutral red uptake assay. It is filed as cell-based. In a few lines:
as §1

The test system of another data set is BT-549. Description: Cytotoxicity against human BT549 cells assessed as cell viability after 48 hrs by neutral red uptake assay. It is filed as cell-based. Particulars: bt-549, 48 h. Put shortly: as §1
The test system of another data set is SK-MEL. Description: Cytotoxicity against human SK-MEL cells assessed as cell viability after 48 hrs by neutral red uptake assay. Type of data set: cell-based. In a few lines: as §1
A further data set concerns Escherichia coli. Kind of data set: Antibacterial activity against Escherichia coli ATCC 35218 assessed as growth inhibition after 16-20 hrs by CLSI method. It is filed as functional, organism-based.
Another data set has as its system Aspergillus fumigatus. Description: Antifungal activity against Aspergillus fumigatus assessed as growth inhibition. It is filed as functional, organism-based.
A further data set concerns Pichia kudriavzevii. Kind of data set: Antifungal activity against Candida krusei assessed as growth inhibition. It is filed as functional, organism-based.
In the next data set the test system is Nakaseomyces glabratus. Description: Antifungal activity against Candida glabrata assessed as growth inhibition. Type of data set: functional, organism-based.
The next data set deals with Candida albicans. Description: Antifungal activity against Candida albicans assessed as growth inhibition. It is filed as functional, organism-based.
A further data set relates to Cryptococcus neoformans. Kind of data set: Antifungal activity against Cryptococcus neoformans ATCC 90113 assessed as growth inhibition after 70-74 hrs by CLSI method. It is filed as functional, organism-based.
The test system of data set [7] is Staphylococcus aureus. Description: Antibacterial activity against methicillin-resistant Staphylococcus aureus ATCC 33591 assessed as growth inhibition after 16-20 hrs by CLSI method. Type of data set: functional, organism-based.
Data set [8] deals with Staphylococcus aureus. Kind of data set: Antibacterial activity against Staphylococcus aureus ATCC 29213 assessed as growth inhibition after 16-20 hrs by CLSI method. Type of data set: functional, organism-based.
The mark [9] stands for this setting: Cryptococcus neoformans, ATCC 90113.
Where [10] appears, read: Cryptococcus neoformans, ATCC 90113, read-out: IC50.

SMILES strings stand for the structures. ≈ marks a conversion by molar mass, not a printed value. Calls of active or inactive are those of the source.

With `N=C(N)NCCC[C@H](NC(=O)[C@@H](N)Cc1c[nH]c(-c2ccccc2)n1)C(=O)NCc1ccccc1`, the selectivity ratio in [1], in [2], in [3], in [4], in data set [5] and in data set [6] was > 8.2 in each case. The Activity in the data set with LLC-PK1, in the data set with Vero, with SK-OV-3, in the data set on KB, with BT-549 and with SK-MEL was > 10 µg/mL throughout. The “growth inhibition (GI)” value with Escherichia coli, with Aspergillus fumigatus, with Pichia kudriavzevii, in the data set with Nakaseomyces glabratus and in the data set on Candida albicans was “inactive” throughout. Also, the MFC in the data set with Cryptococcus neoformans (setting [9]) was found to be 2.5 µg/mL (≈ 5.25 µM). For the same compound, in the data set with Cryptococcus neoformans (setting [9]), the minimal inhibitory concentration (MIC) is 2.5 µg/mL (≈ 5.25 µM). Besides, the IC50 with Cryptococcus neoformans (setting [10]) was 1.22 µg/mL (≈ 2.56 µM).

On to `COc1ccc(-c2nc(C[C@H](NC(=O)OC(C)(C)C)C(=O)N[C@@H](CCCNC(=N)N)C(=O)NCc3ccccc3)c[nH]2)cc1`, for which the selectivity ratio in data set [1], in data set [2], in [3], in data set [4], in data set [5] and in [6] was > 1.7 throughout. Further, the Activity in the data set with LLC-PK1, in the data set with Vero, in the data set with SK-OV-3, in the data set on KB, in the data set on BT-549 and in the data set with SK-MEL was > 10 µg/mL throughout. Besides, the “growth inhibition (GI)” value with Escherichia coli, in the data set on Aspergillus fumigatus, in the data set on Pichia kudriavzevii, with Nakaseomyces glabratus and in the data set with Candida albicans was “inactive” throughout. In addition, the minimal fungicidal concentration (MFC) with Cryptococcus neoformans (setting [9]) stood at 10 µg/mL (≈ 16.5 µM). In the data set with Cryptococcus neoformans (setting [9]), the MIC was found to be 10 µg/mL (≈ 16.5 µM). In addition, the concentration for half-maximal inhibition (IC50) in the data set on Cryptococcus neoformans (setting [10]) turned out to be 5.77 µg/mL (≈ 9.51 µM).

Turning to `COC(=O)[C@H](CCCNC(=N)N)NC(=O)[C@H](Cc1c[nH]c(-c2cccc3ccccc23)n1)NC(=O)OC(C)(C)C`, the selectivity ratio in data set [1], in [2], in [3], in data set [4], in [5] and in [6] was > 8 throughout. In addition, the Activity in the data set with LLC-PK1, with Vero, with SK-OV-3, with KB, with BT-549 and with SK-MEL was > 10 µg/mL in each case. In addition, the “growth inhibition (GI)” value with Escherichia coli, with Aspergillus fumigatus, with Pichia kudriavzevii, in the data set with Nakaseomyces glabratus and in the data set on Candida albicans was “inactive” each time. Moreover, the minimal fungicidal concentration (MFC) in the data set on Cryptococcus neoformans (setting [9]) is 2.5 µg/mL (≈ 4.53 µM). Besides, the MIC in the data set on Cryptococcus neoformans (setting [9]) stood at 2.5 µg/mL (≈ 4.53 µM). In addition, in the data set on Cryptococcus neoformans (setting [10]), the IC50 stood at 1.25 µg/mL (≈ 2.27 µM).

For the compound `COC(=O)[C@H](CCCNC(=N)N)NC(=O)[C@@H](N)Cc1c[nH]c(-c2ccc(-c3ccccc3)cc2)n1`, the selectivity ratio in data set [1], in [2], in data set [3], in data set [4], in data set [5] and in [6] was > 1.8 each time. The Activity with LLC-PK1, with Vero, with SK-OV-3, with KB, in the data set on BT-549 and in the data set with SK-MEL was > 10 µg/mL throughout. Further, the “growth inhibition (GI)” value with Escherichia coli, with Aspergillus fumigatus, in the data set with Pichia kudriavzevii, in the data set with Nakaseomyces glabratus and in the data set on Candida albicans was “inactive” throughout. Besides, the minimal fungicidal concentration (MFC) in the data set with Cryptococcus neoformans (setting [9]) came to 10 µg/mL (≈ 20.9 µM). In addition, the MIC in the data set on Cryptococcus neoformans (setting [9]) was 10 µg/mL (≈ 20.9 µM). Further, the 50% inhibitory concentration (IC50) in the data set with Cryptococcus neoformans (setting [10]) is 5.49 µg/mL (≈ 11.5 µM).

As to `N[C@@H](Cc1c[nH]c2ccccc12)C(=O)N[C@@H](Cc1c[nH]c(-c2ccccc2)n1)C(=O)NCc1ccccc1`, the selectivity ratio in data set [1], in [2], in data set [3], in data set [4], in data set [5] and in [6] was > 4.9 in each case. Besides, the Activity with LLC-PK1, in the data set on Vero, with SK-OV-3, in the data set with KB, in the data set on BT-549 and in the data set with SK-MEL was > 10 µg/mL in each case. Also, the “growth inhibition (GI)” value in the data set on Escherichia coli, with Aspergillus fumigatus, in the data set on Pichia kudriavzevii, in the data set on Nakaseomyces glabratus and in the data set with Candida albicans was “inactive” in each case. Also, in the data set on Cryptococcus neoformans (setting [9]), the MFC turned out to be 5 µg/mL (≈ 9.87 µM). Besides, the MIC in the data set on Cryptococcus neoformans (setting [9]) was determined as 5 µg/mL (≈ 9.87 µM). Besides, the half-maximal inhibitory concentration (IC50) in the data set with Cryptococcus neoformans (setting [10]) is 2.04 µg/mL (≈ 4.03 µM).

Regarding `CC(C)(C)OC(=O)N[C@@H](Cc1c[nH]c2ccccc12)C(=O)N[C@@H](Cc1c[nH]c(-c2ccc(C(C)(C)C)cc2)n1)C(=O)NCc1ccccc1`, the Activity in the data set with LLC-PK1, with Vero, in the data set with SK-OV-3, in the data set with KB, in the data set with BT-549 and in the data set on SK-MEL was > 10 µg/mL throughout. The “growth inhibition (GI)” value in the data set with Escherichia coli, in the data set on Aspergillus fumigatus, in the data set on Pichia kudriavzevii, with Nakaseomyces glabratus and in the data set on Candida albicans was “inactive” throughout. For the same compound, the IC50 entry with Staphylococcus aureus [7] was “Not Active”; with Staphylococcus aureus [8] it was 10.2 µg/mL (≈ 15.3 µM); in the data set with Cryptococcus neoformans it was “Not Active”. Also, the MBC entry in the data set with Staphylococcus aureus [7] and in the data set on Staphylococcus aureus [8] was “inactive” throughout. The MIC entry with Staphylococcus aureus [7], in the data set with Staphylococcus aureus [8] and with Cryptococcus neoformans was “inactive” in each case. Besides, in the data set on Cryptococcus neoformans, the MFC result is “inactive”.

With `COC(=O)[C@H](Cc1c[nH]c(-c2ccc(-c3ccccc3)cc2)n1)NC(=O)[C@H](Cc1c[nH]c2ccccc12)NC(=O)OC(C)(C)C`, the Activity with LLC-PK1, with Vero, in the data set on SK-OV-3, with KB, with BT-549 and in the data set on SK-MEL was > 10 µg/mL each time. The “growth inhibition (GI)” value in the data set with Escherichia coli, in the data set with Aspergillus fumigatus, in the data set on Pichia kudriavzevii, in the data set on Nakaseomyces glabratus and in the data set on Candida albicans was “inactive” each time. Besides, the IC50 result with Staphylococcus aureus [7] is “Not Active”; with Staphylococcus aureus [8], 19 µg/mL (≈ 31.2 µM); in the data set with Cryptococcus neoformans, “Not Active”. Also, the MBC result in the data set on Staphylococcus aureus [7] and in the data set with Staphylococcus aureus [8] was “inactive” each time. Moreover, the MIC entry in the data set with Staphylococcus aureus [7], with Staphylococcus aureus [8] and in the data set with Cryptococcus neoformans was “inactive” each time. Also, in the data set on Cryptococcus neoformans, the MFC entry was “inactive”.

Take `COC(=O)[C@H](Cc1c[nH]c(-c2ccc(C(C)(C)C)cc2)n1)NC(=O)[C@H](Cc1c[nH]c2ccccc12)NC(=O)OC(C)(C)C`: the Activity with LLC-PK1, in the data set with Vero, with SK-OV-3, with KB, in the data set on BT-549 and in the data set on SK-MEL was > 10 µg/mL each time. Further, the “growth inhibition (GI)” value in the data set on Escherichia coli, with Aspergillus fumigatus, with Pichia kudriavzevii, in the data set on Nakaseomyces glabratus and in the data set with Candida albicans was “inactive” each time. The results for the IC50 entry in the data set with Staphylococcus aureus [7], in the data set on Staphylococcus aureus [8] and in the data set with Cryptococcus neoformans (setting [10]) were “Not Active”, 15.1 µg/mL (≈ 25.6 µM) and 18.7 µg/mL (≈ 31.8 µM), respectively. Also, the MBC result in the data set with Staphylococcus aureus [7] and in the data set with Staphylococcus aureus [8] was “inactive” throughout. Besides, the MIC entry in the data set on Staphylococcus aureus [7], in the data set on Staphylococcus aureus [8] and with Cryptococcus neoformans was “inactive” each time. In the data set with Cryptococcus neoformans, the MFC entry was “inactive”.
